Only some compounds are listed: those with a hit (about 3.1% of all), similar ones and a draw of the others.
FN deposit inh = fibronectin deposition inhibition. AH1F fibroblasts, Alexa488-fibronectin deposition fluorescence, overnight. inhibition, % at 12.6 µM. actives 0.086% (n = 350,000). AID 743247;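 active means mean inhibition across replicates of 30% or more, regardless of how many single replicates reach that level; inconclusive means mean under 30% yet at least half of replicates reach 30%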
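Material: AH1F fibroblasts assembling fluorescent fibronectin matrix; amount: 10000 AH1F cells/well; medium: DMEM, 2% serum; reagent: Alexa488-fibronectin, 24 nM final in well; dosing: single compound dose, delivered by pin transfer; incubation: 1 h adhesion, overnight exposure; detection: fluorescence after three HBSS washes, excitation 485 nm, emission 525 nm; measure: fibronectin deposition inhibition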
HIV Env fusion = HIV envelope-mediated fusion inhibition; AID 651610; actives 1.1% (n = 360,000); inhibition, % at 12.3 µM; HeLa-JRFL Env/CEM21 cell fusion, luciferase;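 active means mean replicate inhibition score of at least 50 and every replicate individually at or above 50; inconclusive means only one of the two criteria met; inactive means mean below 50 and not all replicates reaching 50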
PAX8 reporter = PAX8 transcriptional activity inhibition | RMG-I TPO-luciferase reporter, SteadyGlo, 24 h | inhibition, % at 12.6 µM | actives 1.2% (n = 360,000) | AID 652154;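 active means mean replicate inhibition at least 60% with every replicate also reaching 60%; inconclusive means only one of the two criteria is met; inactive means mean below 60% and not all replicates reaching 60%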;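 further: luciferase light reporting Pax8 driven TPO promoter activity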
PGC1a acetyl inh = modulators of PGC1a acetylation; AID 651687; actives 0.17% (n = 350,000); inhibition, % at 15.6 µM; U2OS PGC1a acetylation, AlphaScreen anti-acetyl-lysine; with virally co-expressed GCN5 acetyltransferase;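 active means every replicate shows inhibition of at least 40%; inconclusive means mean inhibition at least 40% but some replicate below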
EWS-Fli block = inhibitors of EWS/Fli oncoprotein transcriptional activity. AID 651661. actives 0.67% (n = 350,000). A673 NR0B1-luciferase reporter, viability-normalised. inhibition, % at 12.6 µM;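 active means mean inhibition of at least 50% after viability correction, with every replicate also passing that limit; inconclusive means mean reaches 50% but only one of two replicates passes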;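 further: firefly luciferase signal divided by Alamar Blue viability fluorescence both relative to DMSO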
FGF22 binding = shifts melting point of recombinant human FGF22; recombinant FGF22 thermal shift, SYPRO orange fluorescence; percent of sucrose octasulfate shift, DMSO zero; activity (Tm shift, normalised), % at 9.99 µM; actives 1.5% (n = 340,000); AID 651658;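 active means mean Tm shift, scaled 0 neutral to 100 positive control, at about 1.3% or above, every replicate too, limit read from the data; inconclusive means no clear call, values can overlap the other calls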
Target sequence (Q9HCT0 whole entry, looked up): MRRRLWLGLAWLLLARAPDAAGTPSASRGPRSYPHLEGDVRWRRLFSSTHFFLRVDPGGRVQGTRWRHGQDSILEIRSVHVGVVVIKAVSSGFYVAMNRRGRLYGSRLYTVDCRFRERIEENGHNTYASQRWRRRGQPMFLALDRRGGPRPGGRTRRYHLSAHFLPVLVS
Large screens that a line does not name were inactive; ! = not confirmed by another sample; [ ] = dose if it differs, or a comment.

O=C(Nc1ccc(F)cc1)N1C[C@@H]2N[C@H](C1)C2c1ccc(-c2ccccc2F)cc1 (stereo partly specified)	PAX8 reporter 107.7! (no result: HIV Env fusion, FGF22 binding)
CCOCc1nnc(NC(=O)c2cc(C(=O)OC)cc([N+](=O)[O-])c2)s1	FGF22 binding 43.2
CC(C(=O)NC(C)(C)C)N1C(=O)c2cccc3cccc(c23)C1=O (stereo unspecified)	FGF22 binding 43.0 (no result: PGC1a acetyl inh)
Clc1ccc(-c2cnn3c(-c4ccncc4)ccnc23)cc1	FGF22 binding 44.0
N#Cc1ccc(-c2ccc(OCC(O)Cn3nnc4ccccc43)cc2)cc1 (stereo unspecified)	HIV Env fusion 59 (no result: EWS-Fli block, FGF22 binding)
Cc1ccc(S(=O)(=O)N(C)C)cc1NC(=O)C(C)N(C)CCOc1ccc(Cl)cc1 (stereo unspecified)	HIV Env fusion 69 (no result: PGC1a acetyl inh)
CC(C)[C@H](NC(=O)c1ccccc1Cl)C(=O)OCC(=O)Nc1ccc(S(=O)(=O)N2CCOCC2)cc1	none
C[C@H]1CN([C@@H](C)CO)C(=O)c2cccc(NC(=O)C3CCCCC3)c2O[C@@H]1CN(C)S(C)(=O)=O	none (no result: PGC1a acetyl inh)
COc1cccc(NC(=O)C2CCN(S(=O)(=O)c3ccc4c(c3)CC(C)N4C(C)=O)CC2)c1 (stereo unspecified)	none (no result: EWS-Fli block)
CNC[C@@H]1Oc2ccc(NC(=O)Nc3ccc(F)cc3)cc2CC(=O)N([C@@H](C)CO)C[C@@H]1C	none (no result: HIV Env fusion)
COC(=O)c1ccc(OC)c(OC2CCCC2)c1	PGC1a acetyl inh 89
Cc1ccc(C2Oc3ccccc3C3=C2C(c2cccs2)n2ncnc2N3)cc1 (stereo unspecified)	HIV Env fusion 101.8 (no result: PAX8 reporter, EWS-Fli block, FGF22 binding)
Cc1noc(C)c1NC(=O)N[C@H]1CC[C@@H](CC(=O)NCCCN(C)C)O[C@H]1CO	none
CCCCC(=O)NC(c1ccc(Cl)cc1Cl)c1ccc2cccnc2c1O (stereo unspecified)	PAX8 reporter 65.6 (no result: PGC1a acetyl inh)
CC(C)NC(=O)N1CC(=O)N2[C@H](CO)[C@@H](c3ccc(/C=C/c4ccccc4)cc3)[C@@H]2C1	none (no result: HIV Env fusion)
COc1ccc(NC(=O)c2ccc(-c3ccccc3C(F)(F)F)o2)cc1	FGF22 binding 44 (no result: HIV Env fusion)
COc1ccc(S(=O)(=O)N(C)C[C@H]2Oc3ccc(N(C)C)cc3CC(=O)N([C@@H](C)CO)C[C@@H]2C)cc1	none
Nc1cc(=O)[nH]c(SCCSc2cc(Cl)ccc2Cl)n1	HIV Env fusion 69.2
CC1=NNC(=O)C1CCC(=O)N/N=C(/C)c1ccc([N+](=O)[O-])cc1 (stereo unspecified)	FGF22 binding 43 (no result: PGC1a acetyl inh)
O=S(=O)(Nc1cc(Sc2cccc3cccnc23)c(O)c2ccccc12)c1ccc(F)cc1	PAX8 reporter 102.1 (no result: PGC1a acetyl inh)
Cc1cccc(OCc2nnc(SC(C)C(=O)O)n2Cc2ccccc2)c1 (stereo unspecified)	FGF22 binding 43.3
COCC(=O)Nc1ccc2c(c1)C(=O)N(C)[C@H]1CC[C@@H](CC(=O)NCc3ccccc3F)O[C@H]1CO2	none
O=C(N/N=C/c1cc(O)ccc1Br)c1cccnc1	PAX8 reporter 72.4 (no result: PGC1a acetyl inh)
CCOC(=O)[C@]12CCCC=C1N(Cc1ccccc1)C(=O)[C@H](CC(=O)N1CCN(C(=O)c3ccco3)CC1)C2	PAX8 reporter 70.6 (no result: PGC1a acetyl inh)
O=C(NC1CCCCC1)[C@@H]1[C@@H](CO)[C@@H]2Cn3c(cccc3=O)[C@H]1N2CC1CCCC1	none (no result: HIV Env fusion, PAX8 reporter, FGF22 binding)
CCC(=O)N(C)C[C@@H]1Oc2ncc(-c3ccccc3C)cc2C(=O)N([C@H](C)CO)C[C@H]1C	none (no result: PAX8 reporter)
CCOC(=O)C1(Cc2cccc(Cl)c2)CCCN(C(=O)C2CC2)C1 (stereo unspecified)	FGF22 binding 43.0
CCC(=O)N1C[C@@H](C)[C@H](OC)CN(C)C(=O)c2cc(NS(C)(=O)=O)ccc2OC[C@H]1C	none (no result: HIV Env fusion, PAX8 reporter)
CCCCCCCCN1C(=O)[C@@H](CC(=O)NCc2cccc3ccccc23)C[C@@]2(C(=O)OC)C1=C[C@H](C(C)(C)C)O[C@@H]2C	HIV Env fusion 63.2 (no result: PGC1a acetyl inh)
C[C@H](NC(=O)C[C@@H]1C=C[C@H](NC(=O)C2CCOCC2)[C@@H](CO)O1)c1ccccc1	none (no result: FN deposit inh)
CCC1=C(CC2NCCc3ccccc32)CC2c3cc(OC)c(OC)cc3CCN2C1 (stereo unspecified)	none
O=C(CNC(=O)c1ccc(Cl)cc1)OC1CCOC1=O (stereo unspecified)	FGF22 binding 43
CC(=O)N[C@H]1CC[C@@H](CCNC(=O)C2CCCC2)O[C@H]1CO	none (no result: FN deposit inh)
OC[C@@H]1[C@H](c2ccc(-c3ccccc3)cc2)[C@@H]2CN(Cc3ccccn3)CCCCN12	none (no result: FN deposit inh, HIV Env fusion)
CNC[C@@H]1Oc2c(NC(=O)Nc3ccc(OC)cc3)cccc2C(=O)N([C@H](C)CO)C[C@H]1C	none
CN1c2ccc(C3=CCCCC3)cc2[C@@H]2[C@@H](CCN2C(=O)NC2CCCC2)[C@H]1CO	none (no result: HIV Env fusion, PAX8 reporter, FGF22 binding)
Cn1c(N)c(N2CCCCC2)c(=O)n(CC(=O)Nc2cccc(C#N)c2)c1=O	FGF22 binding 43.0
CCOc1ccc(NC(=O)CSc2nnc(Cn3cnc([N+](=O)[O-])n3)n2C)cc1	none (no result: PGC1a acetyl inh, EWS-Fli block, FGF22 binding)
CCOc1ccc(NC(=O)CSc2nnc(Cn3cnc([N+](=O)[O-])n3)n2CC)cc1	FGF22 binding 43 (no result: FN deposit inh)
CCCn1c(C2CCCN2c2nc(-c3cccc(Br)c3)cs2)nc2cc(Cl)c(Cl)cc21 (stereo unspecified)	none (no result: HIV Env fusion)
N/C(=N\NC(=O)c1ccc(F)cc1)c1cc2ccccc2oc1=O	FGF22 binding 43
C[C@@H]1CN([C@@H](C)CO)C(=O)Cc2cc(NS(=O)(=O)c3ccccc3)ccc2O[C@@H]1CN(C)C(=O)Nc1cccc2ccccc12	PAX8 reporter 73 (no result: FN deposit inh)
O=S(=O)(c1ccc2ccccc2c1)N1CCN(Cc2ccc(OCCO)cc2)CC1	none (no result: FN deposit inh)
COc1ccccc1N1CCN(c2ccnc3cc(Cl)ccc23)CC1	EWS-Fli block 54.3 (no result: PGC1a acetyl inh)
CC1(C)Cc2ccccc2-c2nnc(SCC(=O)N3CCN(c4ccccc4)CC3)n21	HIV Env fusion 83 (no result: PAX8 reporter, EWS-Fli block, FGF22 binding)
OC[C@@H]1CN(Cc2ccccc2)C[C@H](n2cnc3c(NCc4ccncc4)ncnc32)O1	HIV Env fusion 58.8
Cc1ccccc1C(=O)NNC(=S)NC(=O)c1cccnc1	FGF22 binding 43.1 (no result: PGC1a acetyl inh)
O=C(NCc1ccccc1)C1=C[C@@H](c2csc3ccccc23)C[C@@H](OCCCCO)O1	HIV Env fusion 81, PAX8 reporter 77 (no result: PGC1a acetyl inh)
COc1ccc(Nc2nc(N3CCCC3)nc(N3CCOCC3)n2)cc1	none (no result: PGC1a acetyl inh)
C[C@H](NC(=O)C[C@@H]1CC[C@@H]2[C@H](COC[C@H](O)CN2C(=O)Nc2ccccc2)O1)c1ccccc1	none (no result: HIV Env fusion)
Cc1ccc2nc(-c3cccs3)oc(=O)c2c1	FGF22 binding 43
O=C(OCC12CC3CC(CC(C3)C1)C2)c1ccc(NCc2cc(O)ccc2O)cc1	EWS-Fli block 56 (no result: PGC1a acetyl inh)
CCN(CC(=O)Nc1c(F)cccc1F)C(=O)c1cc([N+](=O)[O-])ccc1N1CCCCC1	PAX8 reporter 79.6
CC=Cc1ccc2n(c1=O)C[C@@H]1[C@@H](CO)[C@H](C(=O)NC3Cc4ccccc4C3)N(CC3CC3)[C@H]21 (mixture of isomers)	none (no result: FN deposit inh, HIV Env fusion, PAX8 reporter, PGC1a acetyl inh)

Source: PubChem
